The values below come from ChEMBL document CHEMBL4342513, “Implementation of the CYP Index for the Design of Selective Tryptophan-2,3-dioxygenase Inhibitors” (ACS Med Chem Lett, 2020).

Values after ≈ are worked out from the molar mass of the structure shown.

Data set [1] is described as follows: AUC (infinity) in mouse at 30 mg/kg. It counts as ADME, organism-based. On the set-up: dose 30 mg/kg, time infinity. To be noted: in vivo.
Data set [2] relates to Mus musculus. The data set is described as follows: In vivo inhibition of TDO in mouse assessed as blood tryptophan levels by measuring AUC at 30 mg/kg (reference value: 570 microM.hr). Format: functional, organism-based. The gist of the method: (§1)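 Mouse pharmacodynamic study with escalating doses up to 100 mg/kg and a vehicle-treated comparison group. Blood tryptophan concentration was followed over time.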

Data set [3] in a line: Unbound clearance in mouse plasma. It counts as ADME, cell-free.
Data set [4] has as its system Mus musculus. The data set is described as follows: In vivo inhibition of TDO in mouse assessed as blood tryptophan levels by measuring Cmax at 100 mg/kg (reference value: 340 microM). Format: functional, organism-based. On the set-up: dose 100 mg/kg. The gist of the method:
as §1

Data set [5] can be described thus: Oral bioavailability in mouse at 5 mg/kg. To be noted: in vivo. It counts as ADME, organism-based.
The subject of data set [6] is Mus musculus. The data set is described as follows: In vivo inhibition of TDO in mouse assessed as blood tryptophan levels by measuring Cmax at 10 mg/kg (reference value: 340 microM). It counts as functional, organism-based. On the set-up: dose 10 mg/kg. A digest of the protocol:
as §1

Data set [7] can be described thus: Clearance in rat liver microsomes. It counts as ADME, Microsome. A digest of the protocol:
(§2)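 Clearance was measured in liver microsome incubations from human, rat and mouse. It is expressed as scaled clearance in mL/min/kg.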
(In general: Microsomes from liver hold many membrane-bound enzymes, among them those of drug oxidation.)

Data set [8] in a line: Apparent permeability across apical to basolateral side in MDCK cells. Format: ADME, cell-based, Canis lupus familiaris. To be noted: dog.
Data set [9] is filed under the species Homo sapiens. The data set is described as follows: Selectivity index, ratio of IC50 for inhibition of CYP3A4 (unknown origin) to EC50 for inhibition of EC50 for inhibition of TDO in human SW48 cells. It counts as cell-based.
Data set [10] can be described thus: Cmax in mouse at 100 mg/kg. To be noted: in vivo. On the set-up: dose 100 mg/kg. It counts as ADME, organism-based.
Data set [11] in a line: Volume of distribution at steady state in mouse. Format: ADME, organism-based. To be noted: in vivo, read-out: Vdss.
A short description of data set [12]: Cmax in mouse at 30 mg/kg. It counts as ADME, organism-based. On the set-up: dose 30 mg/kg. To be noted: in vivo.
The target in data set [13] is Indoleamine 2,3-dioxygenase 1 (Homo sapiens, UniProt P14902). The data set is described as follows: Inhibition of IDO1 in human A172 cells after 24 hrs in presence of IFNgamma by NFK green reagent based assay. It counts as cell-based.
Sequence of Indoleamine 2,3-dioxygenase 1 (P14902 whole entry): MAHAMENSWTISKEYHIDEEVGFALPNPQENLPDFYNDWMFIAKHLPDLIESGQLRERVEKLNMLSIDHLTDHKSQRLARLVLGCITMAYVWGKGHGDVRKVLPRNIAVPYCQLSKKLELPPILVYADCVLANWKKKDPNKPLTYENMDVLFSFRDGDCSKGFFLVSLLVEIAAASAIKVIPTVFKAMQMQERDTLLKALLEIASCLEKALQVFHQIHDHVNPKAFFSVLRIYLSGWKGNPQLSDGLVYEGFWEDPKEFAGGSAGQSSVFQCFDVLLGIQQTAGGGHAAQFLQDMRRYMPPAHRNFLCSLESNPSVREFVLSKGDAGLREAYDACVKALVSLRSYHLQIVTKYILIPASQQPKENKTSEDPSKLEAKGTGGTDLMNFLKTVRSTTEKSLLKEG
In data set [14] the target is Tryptophan 2,3-dioxygenase (Homo sapiens, UniProt P48775). The experiment in a line: Inhibition of TDO in human SW48 cells after 24 hrs by NFK green reagent based assay. It counts as cell-based.
Sequence of Tryptophan 2,3-dioxygenase (P48775 whole entry): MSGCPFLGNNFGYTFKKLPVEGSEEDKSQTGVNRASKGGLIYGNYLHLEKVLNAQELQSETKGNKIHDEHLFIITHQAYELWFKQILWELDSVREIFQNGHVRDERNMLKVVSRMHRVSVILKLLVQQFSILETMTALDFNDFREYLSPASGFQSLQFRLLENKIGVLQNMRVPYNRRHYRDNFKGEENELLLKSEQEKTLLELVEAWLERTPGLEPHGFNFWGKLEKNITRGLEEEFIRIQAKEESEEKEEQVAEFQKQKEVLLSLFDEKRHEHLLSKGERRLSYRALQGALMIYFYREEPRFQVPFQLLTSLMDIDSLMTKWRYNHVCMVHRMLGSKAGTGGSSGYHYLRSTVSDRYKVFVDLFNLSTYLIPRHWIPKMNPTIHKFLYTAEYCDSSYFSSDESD
Data set [15] in a line: AUC (infinity) in mouse. It counts as ADME, organism-based. On the set-up: time infinity. To be noted: in vivo.
Data set [16] in a line: Cmax in mouse at 10 mg/kg. On the set-up: dose 10 mg/kg. It counts as ADME, organism-based. To be noted: in vivo.
Data set [17] can be described thus: Protein binding in mouse plasma assessed as unbound fraction. It counts as ADME, cell-free.
Data set [18] can be described thus: Half life in mouse. To be noted: in vivo. It counts as ADME, organism-based.
A short description of data set [19]: Clearance in iv dosed mouse plasma. Format: ADME, organism-based. A digest of the protocol:
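Compounds were given to mice as discrete (single-compound) intravenous doses. Plasma clearance (CLp) is expressed in mL/min/kg.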

Data set [20] in a line: Oral bioavailability in mouse at 1 mg/kg dosed as cassette formulation. Format: ADME, organism-based. To be noted: in vivo.
A short description of data set [21]: Kinetic solubility of compound. Format: physicochemical. To be noted: read-out: Kinetic_solubility.
A short description of data set [22]: AUC (infinity) in mouse at 10 mg/kg. Format: ADME, organism-based. On the set-up: dose 10 mg/kg, time infinity. To be noted: in vivo.
Data set [23] has as its target Cytochrome P450 3A4 (Homo sapiens, UniProt P08684). The data set is described as follows: Inhibition of CYP3A4 (unknown origin). It counts as ADME.
The nature of data set [24]: Clearance in human liver microsomes. It counts as ADME, Microsome. A digest of the protocol: as §2
In data set [25] the test system is Mus musculus. The data set is described as follows: In vivo inhibition of TDO in mouse assessed as blood tryptophan levels by measuring AUC at 10 mg/kg (reference value: 570 microM.hr). Format: functional, organism-based. The gist of the method: as §1
The species named for data set [26] is Homo sapiens. The data set is described as follows: Selectivity index, ratio of EC50 for inhibition of IDO1 in human A172 cells in presence of IFNgamma to EC50 for inhibition of TDO in human SW48 cells. Format: cell-based.
A short description of data set [27]: Clearance in mouse liver microsomes. Format: ADME, Microsome. The gist of the method:
as §2

Data set [28] relates to Mus musculus. The data set is described as follows: In vivo inhibition of TDO in mouse assessed as blood tryptophan levels by measuring AUC at 100 mg/kg (reference value: 570 microM.hr). Format: functional, organism-based. A digest of the protocol: as §1
Data set [29] in a line: AUC (infinity) in mouse at 100 mg/kg. Format: ADME, organism-based. On the set-up: dose 100 mg/kg, time infinity. To be noted: in vivo.
Data set [30] deals with Mus musculus. The experiment in a line: In vivo inhibition of TDO in mouse assessed as blood tryptophan levels by measuring Cmax at 30 mg/kg (reference value: 340 microM). It counts as functional, organism-based. On the set-up: dose 30 mg/kg. The gist of the method: as §1

Sequence of Cytochrome P450 3A4 (P08684 whole entry): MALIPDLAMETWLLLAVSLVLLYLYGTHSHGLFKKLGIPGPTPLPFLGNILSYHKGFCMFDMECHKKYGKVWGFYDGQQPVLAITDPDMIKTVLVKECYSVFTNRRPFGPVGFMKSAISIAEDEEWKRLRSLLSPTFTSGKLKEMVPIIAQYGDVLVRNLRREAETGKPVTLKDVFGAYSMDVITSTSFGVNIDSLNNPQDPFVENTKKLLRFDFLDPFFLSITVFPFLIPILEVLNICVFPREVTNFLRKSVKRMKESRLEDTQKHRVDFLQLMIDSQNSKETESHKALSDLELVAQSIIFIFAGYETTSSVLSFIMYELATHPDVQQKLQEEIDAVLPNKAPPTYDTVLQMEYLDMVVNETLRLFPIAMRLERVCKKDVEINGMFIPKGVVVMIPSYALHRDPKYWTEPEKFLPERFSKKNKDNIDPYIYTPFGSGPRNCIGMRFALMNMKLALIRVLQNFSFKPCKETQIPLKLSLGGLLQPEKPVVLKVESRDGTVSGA

A word on the AUC(0-inf): it is the area under the concentration-time curve extrapolated to infinity. Low values mean low exposure, high ones high exposure. One may read the Papp A→B as the apparent permeability from the apical to the basolateral side of a cell layer. By EC50 is commonly meant the midpoint of the concentration-response curve. By fraction unbound is commonly meant the share of the substance not bound to proteins or other matrix. For orientation: half-life means the time in which the quantity being followed falls by half. Low readings indicate fast loss, high ones slow loss. By clearance is commonly meant the volume of plasma or blood freed of the substance per unit of time. A low value points to inefficient removal. Usually IC50 stands for the concentration that gives 50% inhibition. As for `O[C@@H]1c2cnccc2CC[C@H]1[C@H]1c2ccccc2-c2cncn21`, the AUC(0-inf) in data set [1] was found to be 35 µM·h; in data set [15], 0.34 µM·h; in data set [22] it was 5 µM·h; in data set [29], 210 µM·h. In addition, the AUC in [2] came out at 229000 ng·h/mL; in data set [25], 139000 ng·h/mL; in data set [28], 404000 ng·h/mL. Further, the CL free in data set [3] was 410 mL/min/kg. Moreover, the Cmax was 540 µM in data set [4]; 420 µM in data set [6]; 70 µM in data set [10]; 21.2 µM in data set [12]; 4.1 µM in data set [16]; 560 µM in [30]. In addition, the bioavailability in data set [5] turned out to be 78%; in data set [20], 68%. For the same molecule, the CLhep predicted was 38 mL/min/kg in data set [7], 6.9 mL/min/kg in data set [24] and 71 mL/min/kg in data set [27]. Besides, the apparent permeability from apical to basolateral (Papp A→B) in data set [8] is 11 ×10⁻⁶ cm/s. For the same molecule, the Ratio IC50/EC50 in data set [9] was found to be 48. Besides, the Vd in data set [11] is 1.4 L/kg. Moreover, the concentration for a half-maximal effect (EC50) is 1.4 µM in data set [13] and 0.05 µM in data set [14]. Moreover, in data set [17], the fraction unbound stood at 0.07. For the same molecule, in data set [18], the half-life is 37.2 min. Further, the clearance in [19] was 29 mL/min/kg. Moreover, the solubility kinetic in data set [21] was 139 µM (≈ 42.2 µg/mL). This molecule also registered an IC50 in data set [23] of 2.4 µM. For the same molecule, in data set [26], the Ratio EC50 was determined as 28.

The molecule `O[C@@H]1c2ccnn2CC[C@H]1[C@H]1c2ccccc2-c2cncn21` displayed a CL free in data set [3] of 310 mL/min/kg. In addition, the bioavailability stood at 70% in data set [5] and 140% in [20]. For the same molecule, the CLhep predicted in [7] was 37 mL/min/kg; in [24], less than 3.9 mL/min/kg; in data set [27] it was 45 mL/min/kg. Further, the apparent permeability from apical to basolateral (Papp A→B) in [8] worked out at 13 ×10⁻⁶ cm/s. Besides, in [9], the Ratio IC50/EC50 was more than 77. In [11], the Vd is 1.1 L/kg. In data set [14], this molecule displayed an EC50 of 0.13 µM. For the same molecule, the AUC(0-inf) in data set [15] was found to be 0.81 µM·h. Also, the fraction unbound in data set [17] is 0.09. Besides, in [18], the half-life is 46.8 min. The same molecule displayed a clearance in data set [19] of 28 mL/min/kg. Further, the solubility kinetic in data set [21] was found to be 149 µM (≈ 43.6 µg/mL). This molecule showed an IC50 in data set [23] of more than 10 µM. For the same molecule, the Ratio EC50 in [26] is 35.
